Source: ChEMBL document CHEMBL3425458, “Design, synthesis and antitumor activity of triterpenoid pyrazine derivatives from 23-hydroxybetulinic acid” (Eur J Med Chem, 2015)
pIC50: −log10 of the molar value.

Legend:
B16 [1] = test: Cell cycle arrest in mouse B16 cells assessed as accumulation of cells at G2/G1 phase at 1.25 uM after 72 hrs by propidium iodide staining based flow cytometry (reference value: 1.83%); format: functional
Mus musculus [2] = test: Toxicity against mouse xenografted with mouse B16 cells assessed as body weight at 30 mg/kg, ip administered after 7 days of tumor transplantation (reference value: 18.2 to 18.3 gms); format: organism-based; set-up: dose 30 mg/kg, route intraperitoneal; conditions: in vivo, 168 h
HeLa [3] = test: Selectivity index, ratio of IC50 for human HL7702 cells to IC50 for human HeLa cells by MTT assay
How it was run: (§1)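 MTT assay on normal human hepatocyte line HL-7702, with 72 h treatment. Selectivity index is the IC50 in HL-7702 divided by the IC50 in each cancer cell line.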

[4] = Antiproliferative activity against human SF763 cells assessed as growth inhibition after 72 hrs by MTT assay; format: functional, cell-based; conditions: SF763, 72 h
How it was run: (§2)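 Values are mean ± S.D. from three different experiments, each performed in triplicate.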

[5] = Selectivity index, ratio of IC50 for human HL7702 cells to IC50 for human SF763 cells by MTT assay; how it was run: as §1
B16 [6] = test: Induction of apoptosis in mouse B16 cells assessed as early apoptotic cells at 5 uM after 72 hrs by Annexin V-FITC/propidium iodide staining-based flow cytometry (reference value: 2.15%); format: functional
How it was run: (§3)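 B16 cells were treated with vehicle or 1.25, 2.5 or 5 µM for 72 h. Annexin V/PI staining was read by flow cytometry. Values are mean ± SE of at least three independent experiments.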

B16 [7] = test: Induction of apoptosis in mouse B16 cells assessed as early apoptotic cells at 1.25 uM after 72 hrs by Annexin V-FITC/propidium iodide staining-based flow cytometry (reference value: 2.15%); format: functional; how it was run: as §3
B16 [8] = test: Cell cycle arrest in mouse B16 cells assessed as accumulation of cells at S phase at 2.5 uM after 72 hrs by propidium iodide staining based flow cytometry (reference value: 59.21%); format: functional
B16 [9] = test: Cell cycle arrest in mouse B16 cells assessed as accumulation of cells at S phase at 5 uM after 72 hrs by propidium iodide staining based flow cytometry (reference value: 59.21%); format: functional
B16 [10] = test: Selectivity index, ratio of IC50 for human HL7702 cells to IC50 for mouse B16 cells by MTT assay; how it was run: as §1
Bel-7402 = test: Selectivity index, ratio of IC50 for human HL7702 cells to IC50 for human BEL7402 cells by MTT assay; how it was run: as §1
B16 [11] = test: Induction of apoptosis in mouse B16 cells assessed as viable cells at 5 uM after 72 hrs by Annexin V-FITC/propidium iodide staining-based flow cytometry (reference value: […]); format: functional; conditions: B16, 72 h, read-out: Activity
B16 [12] = test: Cell cycle arrest in mouse B16 cells assessed as accumulation of cells at G2/G1 phase at 5 uM after 72 hrs by propidium iodide staining based flow cytometry (reference value: 1.83%); format: functional
B16 [13] = test: Cell cycle arrest in mouse B16 cells assessed as accumulation of cells at G2 phase at 1.25 uM after 72 hrs by propidium iodide staining based flow cytometry (reference value: 16.73%); format: functional
B16 [14] = test: Induction of apoptosis in mouse B16 cells assessed as necrotic cells at 1.25 uM after 72 hrs by Annexin V-FITC/propidium iodide staining-based flow cytometry (reference value: […]); format: functional; how it was run: as §3
[15] = Antiproliferative activity against human HL60 cells assessed as growth inhibition after 72 hrs by MTT assay; format: functional, cell-based; conditions: HL-60, 72 h; how it was run: as §2
Mus musculus [16] = test: Toxicity against mouse xenografted […] cells assessed as body weight at 30 mg/kg, ip administered after 7 days of tumor transplantation (reference value: 18.1 to 18.6 gms); format: organism-based; set-up: dose 30 mg/kg, route intraperitoneal; conditions: in vivo, 168 h
How it was run: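 H22 liver cancer-bearing mice, 10 per group at start and end. Test article given ip at 30 mg/kg, with a vehicle group (0.5 mL/mouse, iv). Body weight was recorded at start and at end, alongside tumor weight.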

B16 [17] = test: Induction of apoptosis in mouse B16 cells assessed as viable cells at 1.25 uM after 72 hrs by Annexin V-FITC/propidium iodide staining-based flow cytometry (reference value: […]); format: functional; conditions: B16, 72 h, read-out: Activity
B16 [18] = test: In vivo antitumor activity against mouse B16 cells xenografted in mouse assessed as tumor growth inhibitory ratio at 30 mg/kg, ip administered after 7 days of tumor transplantation measured at 25th day after tumor inoculation; format: functional; conditions: 168 h, route intraperitoneal
B16 [19] = test: Induction of apoptosis in mouse B16 cells assessed as necrotic cells at 5 uM after 72 hrs by Annexin V-FITC/propidium iodide staining-based flow cytometry (reference value: […]); format: functional; how it was run: as §3
B16 [20] = test: Induction of apoptosis in mouse B16 cells assessed as late apoptotic cells at 2.5 uM after 72 hrs by Annexin V-FITC/propidium iodide staining-based flow cytometry (reference value: 3.51%); format: functional; how it was run: as §3
[21] = Selectivity index, ratio of IC50 for human HL7702 cells to IC50 for human HL60 cells by MTT assay; how it was run: as §1
B16 [22] = test: Cell cycle arrest in mouse B16 cells assessed as accumulation of cells at S phase at 1.25 uM after 72 hrs by propidium iodide staining based flow cytometry (reference value: 59.21%); format: functional
B16 [23] = test: Cell cycle arrest in mouse B16 cells assessed as accumulation of cells at G1 phase at 1.25 uM after 72 hrs by propidium iodide staining based flow cytometry (reference value: 24.06%); format: functional
B16 [24] = test: Induction of apoptosis in mouse B16 cells assessed as viable cells at 2.5 uM after 72 hrs by Annexin V-FITC/propidium iodide staining-based flow cytometry (reference value: […]); format: functional; conditions: B16, 72 h, read-out: Activity
B16 [25] = test: Cell cycle arrest in mouse B16 cells assessed as accumulation of cells at G2 phase at 5 uM after 72 hrs by propidium iodide staining based flow cytometry (reference value: 16.73%); format: functional
B16 [26] = test: Cell cycle arrest in mouse B16 cells assessed as accumulation of cells at G2/G1 phase at 2.5 uM after 72 hrs by propidium iodide staining based flow cytometry (reference value: 1.83%); format: functional
H22 = test: In vivo antitumor activity […] cells xenografted in mouse assessed as tumor growth inhibitory ratio at 30 mg/kg, ip administered after 7 days of tumor transplantation measured at 25th day after tumor inoculation; format: functional; conditions: 168 h, route intraperitoneal
How it was run: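 Mice bearing H22 liver cancer, 10 per group. Test article at 30 mg/kg ip. Vehicle 0.5 mL/mouse iv. Cyclophosphamide 30 mg/kg iv as positive control. Tumor weight recorded to give tumor inhibitory ratio.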

B16 [27] = test: Cell cycle arrest in mouse B16 cells assessed as accumulation of cells at G2 phase at 2.5 uM after 72 hrs by propidium iodide staining based flow cytometry (reference value: 16.73%); format: functional
B16 [28] = test: Antiproliferative activity against mouse B16 cells assessed as growth inhibition after 72 hrs by MTT assay; format: functional, cell-based; conditions: B16, 72 h
How it was run: (§4)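 IC50 is the concentration inhibiting 50% cell growth. Values are mean ± S.D. from three different experiments, each performed in triplicate.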

B16 [29] = test: Induction of apoptosis in mouse B16 cells assessed as late apoptotic cells at 1.25 uM after 72 hrs by Annexin V-FITC/propidium iodide staining-based flow cytometry (reference value: 3.51%); format: functional; how it was run: as §3
HeLa [30] = test: Antiproliferative activity against human HeLa cells assessed as growth inhibition after 72 hrs by MTT assay; format: functional, cell-based; how it was run: as §4
B16 [31] = test: Induction of apoptosis in mouse B16 cells assessed as early apoptotic cells at 2.5 uM after 72 hrs by Annexin V-FITC/propidium iodide staining-based flow cytometry (reference value: 2.15%); format: functional; how it was run: as §3
B16 [32] = test: Induction of apoptosis in mouse B16 cells assessed as necrotic cells at 2.5 uM after 72 hrs by Annexin V-FITC/propidium iodide staining-based flow cytometry (reference value: […]); format: functional; how it was run: as §3
B16 [33] = test: Cell cycle arrest in mouse B16 cells assessed as accumulation of cells at G1 phase at 5 uM after 72 hrs by propidium iodide staining based flow cytometry (reference value: 24.06%); format: functional
[34] = Antiproliferative activity against human Bel7402 cells assessed as growth inhibition after 72 hrs by MTT assay; format: functional, cell-based; conditions: Bel-7402, 72 h; how it was run: as §4
B16 [35] = test: Cell cycle arrest in mouse B16 cells assessed as accumulation of cells at G1 phase at 2.5 uM after 72 hrs by propidium iodide staining based flow cytometry (reference value: 24.06%); format: functional
[36] = Antiproliferative activity against human HL7702 cells assessed as growth inhibition after 72 hrs by MTT assay; format: cell-based; conditions: L02, 72 h; how it was run: as §1
B16 [37] = test: Induction of apoptosis in mouse B16 cells assessed as late apoptotic cells at 5 uM after 72 hrs by Annexin V-FITC/propidium iodide staining-based flow cytometry (reference value: 3.51%); format: functional; how it was run: as §3

Work on C=C(C)[C@@H]1CC[C@]2(C(=O)N3CCOCC3)CC[C@]3(C)[C@H](CC[C@@H]4[C@@]5(C)Cc6nccnc6[C@@](C)(COC(C)=O)[C@@H]5CC[C@]43C)[C@@H]12 yielded an Activity (B16 [1]) of 1.82%, an Activity (Mus musculus [2]) of 25.9 g and a Ratio IC50 (HeLa [3]) of 14.7. It also gave a pIC50 [4] of 5.45, a Ratio IC50 [5] of 21.4 and an Activity (B16 [6]) of 45.34%. It also gave an Activity (B16 [7]) of 11.33%, an Activity (B16 [8]) of 58.79% and an Activity (B16 [9]) of 63.27%. The Ratio IC50 (B16 [10]) was 17.1, the “Ratio IC50” value (Bel-7402) was 11 and the viability at 5 µM (B16 [11]) was 40.6%. For the same compound, the Activity (B16 [12]) was 1.85%, the Activity (B16 [13]) was 9.18% and the Activity (B16 [14]) was 0.86%. It also gave a pIC50 [15] of 5.15, an Activity (Mus musculus [16]) of 25.9 g and a viability at 1.25 µM (B16 [17]) of 82.6%. The inhibition in vivo at 30 mg/kg (B16 [18]) was 62.7%, the Activity (B16 [19]) was 1.96% and the Activity (B16 [20]) was 11.48%. For the same compound, the “Ratio IC50” value [21] was 11, the Activity (B16 [22]) was 61.15% and the Activity (B16 [23]) was 29.67%. It also gave a viability at 2.5 µM (B16 [24]) of 67.8%, an Activity (B16 [25]) of 3.27% and an Activity (B16 [26]) of 1.85%. For the same compound, the inhibition in vivo at 30 mg/kg (H22) was 55.6%, the Activity (B16 [27]) was 6.54% and the pIC50 (B16 [28]) was 5.35. It also gave an Activity (B16 [29]) of 5.18%, a pIC50 (HeLa [30]) of 5.29 and an Activity (B16 [31]) of 20.14%. It also gave an Activity (B16 [32]) of 0.52%, an Activity (B16 [33]) of 33.46% and a pIC50 [34] of 5.15. It also gave an Activity (B16 [35]) of 34.67%, a pIC50 [36] of 4.12 and an Activity (B16 [37]) of 12.1%.
